From PubChem BioAssay
ERp5 inh – blocks human ERp5 reductase activity on insulin | Q15084 | ERp5 insulin aggregation, absorbance 650 nm, 90 min | inhibition, % at 9.99 µM | 0.05% of 350,000 active | AID 651711;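 active = mean replicate inhibition above about 25%, with every replicate also reaching it, limit read from the data, passing the limit was not always enough; inconclusive = only one of those two criteria met; inactive = neither criterion met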
Ecoli rRNA inh – inhibits bacterial ribosomal RNA function over humanized ribosomes | AID 720706 | 1.6% of 350,000 active | GFP signal change (wild-type ribosome), % (no concentration beside the values) | E. coli WT GFP vs humanized-ribosome RFP mutants, fluorescence, 24 h; hits give low values; DMSO median 0, no signal -100;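 active = significant combined selectivity score with lowered wild-type GFP, culture density cut under 30%, mutant RFP and density less affected; inactive = any of these conditions unmet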
PDI inh – blocks human protein disulfide isomerase activity; P07237; PDI insulin aggregation turbidity, A650, 90 min; inhibition, % at 10 µM; 0.052% of 350,000 active; AID 588391;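 active = mean inhibition across replicates of 30% or more, whatever share of single replicates reach that level; inconclusive = mean inhibition below 30% while every single replicate reaches 30%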
Target sequence (P07237 whole entry, looked up): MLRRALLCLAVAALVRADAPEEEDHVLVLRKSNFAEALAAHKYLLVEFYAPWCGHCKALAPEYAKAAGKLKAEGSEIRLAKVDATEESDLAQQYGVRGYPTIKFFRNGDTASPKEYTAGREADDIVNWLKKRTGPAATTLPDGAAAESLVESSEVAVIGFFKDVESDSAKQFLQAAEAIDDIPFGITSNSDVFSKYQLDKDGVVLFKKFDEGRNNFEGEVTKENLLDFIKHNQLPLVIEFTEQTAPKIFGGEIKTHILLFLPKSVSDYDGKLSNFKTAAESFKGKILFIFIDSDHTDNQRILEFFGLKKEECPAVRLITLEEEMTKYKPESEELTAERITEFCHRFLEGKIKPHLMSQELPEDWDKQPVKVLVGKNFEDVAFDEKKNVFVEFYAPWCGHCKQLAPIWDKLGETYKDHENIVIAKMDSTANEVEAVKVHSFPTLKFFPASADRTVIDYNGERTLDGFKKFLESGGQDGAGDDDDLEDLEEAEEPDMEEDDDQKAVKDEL
Env fusion inh – HIV envelope-mediated fusion inhibition | HeLa-JRFL Env/CEM21 cell fusion, luciferase | inhibition, % at 12.3 µM | 1.1% of 360,000 active | AID 651610;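 active = mean replicate inhibition score of at least 50 and every replicate individually at or above 50; inconclusive = only one of the two criteria met; inactive = mean below 50 and not all replicates reaching 50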
PvdQ inh – P. aeruginosa PvdQ acylase inhibition; purified PvdQ acylase, fluorescence plate reader; inhibition, % at 10 µM; 0.063% of 340,000 active; AID 488965; in the data active = inhibition above about 30%, passing the limit was not always enough; inconclusive = no clear call, values can overlap the other calls
FN deposition inh – fibronectin deposition inhibition. AH1F fibroblasts, Alexa488-fibronectin deposition fluorescence, overnight. inhibition, % at 12.6 µM. 0.086% of 350,000 active. AID 743247;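 active = mean inhibition across replicates of 30% or more, regardless of how many single replicates reach that level; inconclusive = mean under 30% yet at least half of replicates reach 30%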
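Schedule: 1 h cell adhesion before compound, then overnight fibronectin incubation; test system: AH1F fibroblast monolayer depositing Alexa488-labelled fibronectin into matrix; quantity: 10000 AH1F cells per well; probe or stimulus: fluorescent fibronectin at 24 nM final; signal: fluorescence, ex 485 nm, em 525 nm; evaluation: percent inhibition as loss of matrix-bound fibronectin fluorescence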
AID977621 – wild-type E. coli growth inhibition versus H69 humanized strain – H69 mutant RFP, wild-type GFP, cherry-pick, dose response; shares compounds with Ecoli rRNA inh; fluorescence, 24 h; activity change, negative = inhibition at 50 µM; 1,900 tested, under 10 active; AID 977621;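 active = Wild-type ribosome reporter drop at least double the humanized mutant ribosome reporter drop, growth loss under a set limit; inconclusive = no clear call, values can overlap the other calls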;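 also: wild-type GFP and H69 mutant RFP strains grown together 50/50 in each well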
AID977628 – E. coli growth inhibition, wild-type GFP versus h24 humanized RFP strain, dose response, h24 mutant RFP vs wild-type GFP, cherry-pick | shares compounds with Ecoli rRNA inh | E. coli WT GFP strain growth, fluorescence, 24 h | 1,900 tested, under 10 active | activity change, negative = inhibition at 50 µM;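 active = compound lowering the normal-ribosome reporter at least twice as much as the humanized-ribosome reporter, growth loss under a set limit; inconclusive = no clear call, values can overlap the other calls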;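 also: wild-type GFP and h24 humanized RFP strains co-cultured 1 to 1 per well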
Of the large screens only hits and unclear results are named; the others gave an inactive call (follow-up assays come after a bar, where shown). A selection: hits, their analogues and other compounds. The true share with any hit is near 2.2%.

CCOC(=O)c1cnc2ccc(OCC)cc2c1NCCCN1CCOCC1	Ecoli rRNA inh -22 | AID977621 inactive | AID977628 inconclusive
COc1ccc(NC(=O)Nc2cccc3c2O[C@H](CN(C)S(=O)(=O)c2ccc(Cl)cc2)[C@@H](C)CN([C@H](C)CO)C3=O)cc1	none (no result: PDI inh, PvdQ inh, FN deposition inh) | AID977628 inconclusive
CCC(=O)Nc1ccc2c(c1)OC[C@H](C)N(C(=O)CC1CC1)C[C@H](C)[C@@H](OC)CN(C)C2=O	none (no result: PDI inh, Env fusion inh, PvdQ inh)
Cc1ccc(S(=O)(=O)N2CC3(C)CN(S(=O)(=O)c4ccc(C)cc4)CC(C)(C2)C3O)cc1 (stereo unspecified)	none
O=C1CSC(c2cccnc2)N1Cc1ccc(Cl)c(Cl)c1 (stereo unspecified)	Ecoli rRNA inh -35 | AID977628 inactive
COc1ccc(NC(=O)CSc2n[nH]c(-c3ccncc3)n2)c([N+](=O)[O-])c1	Ecoli rRNA inh -18 (no result: FN deposition inh) | AID977621 inconclusive | AID977628 inactive
COc1ccc(CC(=O)N/N=C/c2cccs2)cc1OC	none
COc1cc(/C=N/Nc2ccccn2)cc(OC)c1O	none
CC(C)(C)c1ccc(N2C(=O)CSC2c2cccnc2)cc1 (stereo unspecified)	Ecoli rRNA inh -19 | AID977621 inactive
C[C@@H]1CCCCO[C@@H](CN(C)C)[C@H](C)CN([C@H](C)CO)C(=O)c2cc(NC(=O)Nc3cccc4ccccc34)ccc2O1	none (no result: PDI inh, PvdQ inh, FN deposition inh) | AID977621 inactive | AID977628 inconclusive
C[C@H]1CCCCO[C@@H](CN(C)C)[C@@H](C)CN([C@@H](C)CO)C(=O)c2cc(NC(=O)Nc3cccc4ccccc34)ccc2O1	none (no result: PDI inh, PvdQ inh, FN deposition inh) | AID977621 inactive | AID977628 inconclusive
CCN=C1NN=C(c2ccc(C)cc2)CS1	ERp5 inh inconclusive, Ecoli rRNA inh -23 (no result: Env fusion inh, FN deposition inh) | AID977621 inactive | AID977628 inactive
CN1C(=O)c2cc(NS(=O)(=O)c3ccccc3Cl)ccc2OC[C@@H]2O[C@H](CC(=O)O)CC[C@H]21	none (no result: PDI inh, PvdQ inh)
COc1cc(OC)cc(C(=O)NCC2CCN(C(=O)C(=O)c3cc4ccccc4o3)CC2)c1	none (no result: PDI inh, PvdQ inh)
CCn1ccnc1CN1CCCC(C(=O)c2ccc3cc(OC)ccc3c2)C1 (stereo unspecified)	Ecoli rRNA inh -33 | AID977621 inactive | AID977628 inactive
CC(N)=Nc1ccc([N+](=O)[O-])cc1	none (no result: ERp5 inh, Ecoli rRNA inh)
COc1ccc(Cl)cc1NC(=O)C1Cc2ccccc2CN1S(C)(=O)=O (stereo unspecified)	Ecoli rRNA inh -20 | AID977628 inactive
CCOc1ccc(C(=O)N(CC)CC(=O)Nc2ccc3c(c2)OCCO3)cc1OCC	none
CCOC(=O)c1nc(N)c(C(=O)OCC)[nH]1	none (no result: ERp5 inh, Ecoli rRNA inh, Env fusion inh, FN deposition inh)
O=C(N[C@H]1CC1c1ccccc1)c1ccc([N+](=O)[O-])cc1 (stereo partly specified)	Ecoli rRNA inh -28 | AID977621 inconclusive | AID977628 inactive
CN1CCN(C(=O)C[C@@H]2CC[C@@H]3[C@H](COc4ccc(NC(=O)c5cscn5)cc4C(=O)N3C)O2)CC1	none (no result: PDI inh, PvdQ inh)
COc1ccc(S(=O)(=O)N(C)C[C@H]2OCCCC[C@@H](C)Oc3ccc(NC(=O)Nc4ccccc4)cc3C(=O)N([C@H](C)CO)C[C@@H]2C)cc1	none (no result: ERp5 inh, PDI inh, PvdQ inh)
CC(C)NC(=O)N(C)C[C@H]1OCCCC[C@@H](C)Oc2ccc(NC(=O)c3ccccc3)cc2C(=O)N([C@@H](C)CO)C[C@H]1C	Ecoli rRNA inh -20 (no result: PDI inh, PvdQ inh, FN deposition inh) | AID977621 inactive | AID977628 inconclusive
O=S(=O)(c1cnc(Cl)c(Cl)c1)N1CCCc2ccccc21	Ecoli rRNA inh -25 (no result: FN deposition inh) | AID977621 inactive | AID977628 inactive
CO[C@H]1CN(C)C(=O)c2ccc(NC(=O)C3CC3)cc2OC[C@H](C)N(CC2CCCC2)C[C@H]1C	none (no result: PDI inh, Env fusion inh, PvdQ inh)
O=C(c1ccccc1F)N1C[C@@H]2O[C@H](CNS(=O)(=O)c3ccccc3)CC[C@@H]21	none (no result: Ecoli rRNA inh, PDI inh, Env fusion inh, PvdQ inh, FN deposition inh)
CCCN1C[C@@H](C)[C@H](OC)CN(C)C(=O)c2cc(NS(=O)(=O)c3cn(C)cn3)ccc2OC[C@@H]1C	none (no result: PDI inh, Env fusion inh, PvdQ inh)
COc1ccccc1S(=O)(=O)N[C@H]1CC[C@@H](CCNC(=O)C2CCOCC2)O[C@H]1CO	none (no result: PDI inh, Env fusion inh, PvdQ inh, FN deposition inh)
CC(=O)c1ccc(OCC(=O)Nc2ccc3c(c2)CCC3)cc1	Ecoli rRNA inh -26 | AID977621 inactive | AID977628 inactive
CCCNC(=O)N(C)C[C@H]1[C@H](c2ccccc2)[C@@H](CO)N1C(=O)c1ccccc1	none (no result: PDI inh, Env fusion inh, PvdQ inh)
Cc1ccc(CNC(=O)CN2C(=O)NC(C)(c3ccc(Cl)cc3)C2=O)cc1 (stereo unspecified)	none
C[C@H]1CN([C@@H](C)CO)C(=O)c2cc(NC(=O)Nc3ccc4c(c3)OCO4)ccc2O[C@@H]1CN(C)S(C)(=O)=O	none (no result: ERp5 inh, PDI inh, Env fusion inh, PvdQ inh, FN deposition inh)
O=C1CCCc2ccccc2N1Cc1ccccc1	Ecoli rRNA inh -28 | AID977621 inactive | AID977628 inactive
CC1(C)CC(N2CCOCC2)=CC(=[N+]2CCOCC2)C1	none
COc1cc2ccccc2cc1C(=O)NCC(c1cccs1)N(C)C (stereo unspecified)	Ecoli rRNA inh -24 (no result: FN deposition inh) | AID977621 inconclusive | AID977628 inactive
Cc1ccc([N+](=O)[O-])c(OCCn2cnc3ccccc32)c1	Ecoli rRNA inh -20 (no result: FN deposition inh) | AID977621 inactive | AID977628 inactive
Cc1ccc(NC(=O)C2CCN(S(=O)(=O)c3ccc4c(c3)NC(=O)CO4)CC2)cc1	Ecoli rRNA inh -18 | AID977628 inactive
O=C(NC1CCCC1)c1ccc([N+](=O)[O-])s1	Ecoli rRNA inh -20 | AID977621 inactive | AID977628 inactive
Cc1nc(N2CCC(C)CC2)c(C#N)c(C)c1[N+](=O)[O-]	Ecoli rRNA inh -25 | AID977621 inactive | AID977628 inactive
COC(=O)[C@H]1COC(c2ccc(OCCCO)cc2)=N1	none (no result: Ecoli rRNA inh, PDI inh, PvdQ inh, FN deposition inh)
O=C(NCC1CCCCC1)[C@H]1[C@H](CO)[C@H]2Cn3c(ccc(C4=CCCC4)c3=O)[C@@H]1N2C(=O)CC1CC1	none (no result: PDI inh, Env fusion inh, PvdQ inh, FN deposition inh)
O=C(C[C@@H]1C=C[C@H](NS(=O)(=O)c2ccccc2)[C@H](CO)O1)N1CCC(Cc2ccccc2)CC1	none (no result: PDI inh, Env fusion inh, PvdQ inh, FN deposition inh)
COc1ccc(NC(=O)c2ccc(-c3ccc([N+](=O)[O-])cc3)o2)cc1	Ecoli rRNA inh -26 | AID977628 inconclusive
COc1ccc(C[C@H]2CN3C(=NC[C@@H]3Cc3ccc(O)cc3)N2C[C@H](C)NC(=O)CCC2CCCCC2)cc1	none
